From ChEMBL document CHEMBL2157903, “2-Arylbenzofuran-based molecules as multipotent Alzheimer's disease modifying agents” (Eur J Med Chem, 2012)
pEC50, pIC50, pKi: −log10 of the molar value. Calls of active or inactive are those of the source. The rule behind the calls is not given here.

What was measured:
[1] = target: Cholinesterase (Homo sapiens, UniProt P06276); test: Inhibition of human serum BuChE using butyrylthiocholine iodide as substrate preincubated for 20 mins prior to substrate addition by Ellman's method
How it was run: (§1)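 Ellman method with acetylthiocholine iodide (AChE) or butyrylthiocholine iodide (BuChE) as substrate. Enzyme and inhibitor preincubated 20 min at 37 °C before substrate addition. Blanks without enzyme corrected for non-enzymatic hydrolysis. Five inhibitor concentrations giving 20-80% inhibition. IC50 from linear regression of % inhibition vs log final concentration. Mean of two or three independent measurements, each in triplicate.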

[2] = target: T1, Acetylcholinesterase (Homo sapiens, UniProt P22303); test: Inhibition of human recombinant AChE using acetylthiocholine iodide as substrate preincubated for 20 mins prior to substrate addition by Ellman's method; details: for pIC50: read-out: IC50; how it was run: as §1
[3] = Inhibition of amyloid beta (25 to 35) fibril formation at 10 uM incubated up to 6 hrs by UV-Vis spectrophotometric analysis
How it was run: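 Aβ25-35 at 100 μM final, in 10 mM phosphate buffer pH 7.2, sonicated 1 min on addition. Compound added in MeOH at 10 μM final, with curcumin reference alongside. Polymerization followed by UV-vis at 190-380 nm over 0-6 h. Spectra of compound alone were subtracted. At least three independent runs.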

[4] = Inhibition of amyloid beta (25 to 35) fibril formation incubated up to 6 hrs by UV-Vis spectrophotometric analysis
How it was run: (§2)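 Aβ25-35, sonicated 1 min, was mixed in 10 mM phosphate buffer (pH 7.2) with compound added in MeOH, on ice. Polymerization was followed by UV-visible spectroscopy at 190–380 nm over 0–6 h. Compound-alone spectra were subtracted, and peptide-alone and curcumin controls were run in parallel. IC50 (0.1–50 range) came from a sigmoidal least-squares fit. At least three independent runs.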

[5] = Ratio of curcumin IC50 to compound IC50 for amyloid beta (25 to 35)
[6] = test system: SH-SY5Y; test: Neuroprotective activity in human SH-SY5Y cells assessed as inhibition of amyloid beta (25 to 35)-induced cytotoxicity at 30 uM after 3 hrs by MTT assay; type: functional
How it was run: (§3)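 SH-SY5Y cells in DMEM with 10% FBS were seeded at 3 × 10⁴/well for 24 h. They were exposed for 3 h at 37 °C to HFIP-pretreated unaggregated Aβ25-35 with or without compound (1–30 range). Viability was read by MTT (5 mg/mL, 2 h; isopropanol; 570/690 nm) as % of untreated control. Percentage protection is given at the highest concentration. Mean ± SD of at least two experiments.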

[7] = target: Amyloid-beta precursor protein (Homo sapiens) (UniProt P05067); test: Inhibition of amyloid beta (25 to 35) binding to plasma membrane surface of human Sh-SY5Y cells at 30 uM after 30 mins by congo red-based spectrophotometry; type: cell-based
How it was run: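 SH-SY5Y cells were seeded at 5 × 10³/well for 24 h, then given fresh medium with Aβ25-35 and compound for 10, 20 and 30 min. After two PBS washes, bound peptide was stained with Congo red in PBS for 20 min. Absorbance was read at 540 nm and expressed as % of untreated cells.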

[8] = test system: SH-SY5Y; test: Neuroprotective effect in human SH-SY5Y cells assessed as inhibition of amyloid beta (25 to 35)-induced ROS production at 30 uM after 3 hrs by DHE-based fluorimetric analysis; type: functional, cell-based
How it was run: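 SH-SY5Y cells were seeded at 1 × 10⁴/well on culture slides for 24 h and treated with Aβ25-35 with or without compound for 3 h. ROS was measured with DHE loaded for 15 min in the dark, then 1 h in serum-free DMEM at 37 °C. Fluorescence microscopy covered four random fields of 50–100 cells each, scored as densitometry per cell versus untreated cells. Mean ± SD of three experiments.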

[9] = target: T2, Cannabinoid receptor 1 (Homo sapiens, UniProt P21554); test: Displacement of [3H]CP-55940 from human recombinant CB1 receptor expressed in HEK293 cells after 90 mins; type: cell-based
How it was run: (§4)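 Membranes from HEK-293 cells stably expressing human recombinant CB1 (Bmax 2.5 pmol/mg) or CB2 (Bmax 4.7 pmol/mg). Incubated with [3H]-CP-55,940 (CB1 0.14 nM, Kd 0.18 nM; CB2 0.084 nM, Kd 0.31 nM) and increasing compound concentrations for 90 min at 30 °C. Non-specific binding defined with 10 […] 55212-2. IC50 by non-linear regression, converted to Ki by Cheng-Prusoff. Means of at least n = 3.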

[10] = target: T2, Cannabinoid receptor 1; test: Displacement of [3H]CP-55940 from human recombinant CB1 receptor expressed in HEK293 cells at 10 uM after 90 mins; type: cell-based
How it was run: (§5)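 Membranes from HEK-293 cells stably expressing human recombinant CB1 or CB2 were incubated with [³H]-CP-55,940 (0.14 nM for CB1; 0.084 nM for CB2) plus test compound for 90 min at 30 °C. Non-specific binding was defined with WIN 55212-2. Percent displacement of bound radioligand at the maximum tested concentration is reported. At least n = 3 experiments.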

[11] = target: T3, Cannabinoid receptor 2 (Homo sapiens, UniProt P34972); test: Displacement of [3H]CP-55940 from human recombinant CB2 receptor expressed in HEK293 cells after 90 mins; type: cell-based; how it was run: as §4
[12] = target: T3, Cannabinoid receptor 2; test: Displacement of [3H]CP-55940 from human recombinant CB2 receptor expressed in HEK293 cells at 10 uM after 90 mins; type: cell-based
[13] = Induction of amyloid beta (25 to 35) fibril formation at 10 uM incubated up to 6 hrs by UV-Vis spectrophotometry; how it was run: as §2
[14] = target: T1, Acetylcholinesterase; test: Pseudo-irreversible inhibition of human recombinant AChE using acetylthiocholine iodide as substrate preincubated for 20 mins prior to substrate addition by Ellman's method
[15] = target: T1, Acetylcholinesterase; test: Ratio of rivastigmine IC50 to compound IC50 for human recombinant AChE
[16] = target: T2, Cannabinoid receptor 1; test: Displacement of [3H]CP-55940 from human recombinant CB1 receptor expressed in HEK293 cells at 25 uM after 90 mins; type: cell-based; how it was run: as §5
[17] = target: T3, Cannabinoid receptor 2; test: Displacement of [3H]CP-55940 from human recombinant CB2 receptor expressed in HEK293 cells at 25 uM after 90 mins; type: cell-based; how it was run: as §5
[18] = test system: SH-SY5Y; test: Neuroprotective activity in human SH-SY5Y cells assessed as inhibition of amyloid beta (25 to 35)-induced cytotoxicity after 3 hrs by MTT assay; type: functional, cell-based; how it was run: as §3

T2 sequence (P21554 whole entry): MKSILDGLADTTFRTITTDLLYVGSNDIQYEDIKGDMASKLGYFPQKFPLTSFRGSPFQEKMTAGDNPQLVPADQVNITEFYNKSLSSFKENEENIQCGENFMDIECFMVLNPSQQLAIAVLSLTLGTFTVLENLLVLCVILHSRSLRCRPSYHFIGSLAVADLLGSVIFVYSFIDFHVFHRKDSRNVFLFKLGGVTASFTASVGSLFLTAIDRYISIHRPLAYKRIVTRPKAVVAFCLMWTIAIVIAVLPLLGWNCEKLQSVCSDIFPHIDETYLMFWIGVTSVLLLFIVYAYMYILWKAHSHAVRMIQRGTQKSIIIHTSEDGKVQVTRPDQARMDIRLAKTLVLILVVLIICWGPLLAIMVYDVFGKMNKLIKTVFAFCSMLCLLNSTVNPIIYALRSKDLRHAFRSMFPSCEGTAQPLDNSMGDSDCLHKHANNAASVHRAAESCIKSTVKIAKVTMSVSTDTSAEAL
Chain of Amyloid-beta precursor protein (Homo sapiens) (P05067 whole entry): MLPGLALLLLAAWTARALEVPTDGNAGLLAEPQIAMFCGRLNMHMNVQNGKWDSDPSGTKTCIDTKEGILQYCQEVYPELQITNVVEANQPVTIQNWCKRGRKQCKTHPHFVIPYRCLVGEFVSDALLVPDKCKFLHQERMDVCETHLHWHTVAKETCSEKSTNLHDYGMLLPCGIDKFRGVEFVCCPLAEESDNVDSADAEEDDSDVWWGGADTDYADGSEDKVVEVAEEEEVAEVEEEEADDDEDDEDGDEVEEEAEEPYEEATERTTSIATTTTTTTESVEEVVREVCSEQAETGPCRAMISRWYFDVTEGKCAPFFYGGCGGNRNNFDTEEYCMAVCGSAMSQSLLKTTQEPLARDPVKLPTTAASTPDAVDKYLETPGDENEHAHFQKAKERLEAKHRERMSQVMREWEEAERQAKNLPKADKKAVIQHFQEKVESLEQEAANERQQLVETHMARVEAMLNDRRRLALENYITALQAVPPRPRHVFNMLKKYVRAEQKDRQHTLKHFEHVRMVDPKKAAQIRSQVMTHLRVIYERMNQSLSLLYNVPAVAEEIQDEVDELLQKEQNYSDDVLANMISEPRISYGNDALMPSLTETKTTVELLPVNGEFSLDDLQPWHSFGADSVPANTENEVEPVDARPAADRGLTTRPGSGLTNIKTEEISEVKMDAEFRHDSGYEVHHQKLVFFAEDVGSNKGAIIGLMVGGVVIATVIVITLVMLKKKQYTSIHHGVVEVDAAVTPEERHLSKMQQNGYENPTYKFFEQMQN
T3 sequence (P34972 whole entry): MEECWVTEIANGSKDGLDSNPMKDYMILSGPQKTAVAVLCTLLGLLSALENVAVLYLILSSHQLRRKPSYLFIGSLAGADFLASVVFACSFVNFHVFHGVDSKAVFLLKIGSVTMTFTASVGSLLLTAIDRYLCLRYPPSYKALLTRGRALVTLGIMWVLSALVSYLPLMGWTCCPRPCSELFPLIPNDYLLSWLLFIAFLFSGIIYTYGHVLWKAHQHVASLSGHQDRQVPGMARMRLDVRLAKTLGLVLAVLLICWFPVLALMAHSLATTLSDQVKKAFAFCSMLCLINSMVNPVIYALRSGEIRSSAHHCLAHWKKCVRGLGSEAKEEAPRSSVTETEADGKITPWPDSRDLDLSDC
Chain of Cholinesterase (P06276 whole entry): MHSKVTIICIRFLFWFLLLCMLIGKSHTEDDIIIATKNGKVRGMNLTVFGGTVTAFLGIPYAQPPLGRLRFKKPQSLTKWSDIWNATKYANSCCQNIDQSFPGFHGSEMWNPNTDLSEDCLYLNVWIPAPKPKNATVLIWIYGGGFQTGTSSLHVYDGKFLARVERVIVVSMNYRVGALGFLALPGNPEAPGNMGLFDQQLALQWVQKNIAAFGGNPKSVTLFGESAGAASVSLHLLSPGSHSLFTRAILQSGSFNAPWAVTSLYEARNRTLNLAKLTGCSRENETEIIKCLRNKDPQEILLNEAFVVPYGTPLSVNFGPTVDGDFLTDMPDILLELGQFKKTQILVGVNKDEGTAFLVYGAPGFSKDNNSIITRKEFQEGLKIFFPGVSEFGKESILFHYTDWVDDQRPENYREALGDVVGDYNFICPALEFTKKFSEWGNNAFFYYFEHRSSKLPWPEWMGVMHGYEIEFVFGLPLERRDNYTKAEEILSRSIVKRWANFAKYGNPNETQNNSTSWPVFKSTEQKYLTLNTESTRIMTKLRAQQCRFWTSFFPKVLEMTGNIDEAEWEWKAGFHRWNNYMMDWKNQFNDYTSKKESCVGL
T1 sequence (P22303 whole entry): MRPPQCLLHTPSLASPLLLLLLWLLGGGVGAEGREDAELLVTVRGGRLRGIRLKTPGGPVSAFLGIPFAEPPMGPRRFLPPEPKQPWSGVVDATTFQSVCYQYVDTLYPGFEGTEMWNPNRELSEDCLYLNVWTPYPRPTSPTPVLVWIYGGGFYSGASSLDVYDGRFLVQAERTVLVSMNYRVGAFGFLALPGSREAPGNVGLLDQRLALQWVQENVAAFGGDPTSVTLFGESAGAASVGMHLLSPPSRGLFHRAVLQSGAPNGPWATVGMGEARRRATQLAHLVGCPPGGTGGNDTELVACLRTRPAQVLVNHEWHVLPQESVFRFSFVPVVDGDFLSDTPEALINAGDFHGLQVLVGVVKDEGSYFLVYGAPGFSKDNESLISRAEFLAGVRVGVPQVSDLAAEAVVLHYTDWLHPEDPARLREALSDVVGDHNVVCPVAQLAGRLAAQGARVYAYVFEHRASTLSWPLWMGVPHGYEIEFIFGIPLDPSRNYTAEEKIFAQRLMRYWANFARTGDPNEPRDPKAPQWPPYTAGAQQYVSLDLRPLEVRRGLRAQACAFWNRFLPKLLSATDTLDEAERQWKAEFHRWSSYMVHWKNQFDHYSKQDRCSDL

Compound	pIC50 [1]	IC50 [2]	inhibition [3]	pIC50 [4]	inhibition at 30 µM [6] [%]	inhibition [7]	inhibition [8]	pEC50 [9]	pKi [9]	Activity [10] [%]	pEC50 [11]	pKi [11]	Activity [12] [%]	pIC50 [2]	also measured
CN(CCCCCCCOc1cccc(-c2cc3ccccc3o2)c1)Cc1ccccc1	5.52	Not Active	81%	5.41											Ratio IC50 [5]: 2.5
CN(CCCCCCCOc1ccc(-c2oc3ccccc3c2C(=O)c2ccccc2)cc1)Cc1ccccc1			47%	4.90	58.2	Active	Active	6.10	6.49	8.72	< 5.00	< 5.00	47.3		
CN(CCCCCCCOc1ccc(-c2oc3ccccc3c2C(=O)c2c3ccccc3cc3ccccc23)cc1)Cc1ccccc1	4.09							< 5.00	< 5.00	30.3	< 5.00	< 5.00	9.87	4.17	Activity [13]: Toxic
CNC(=O)Oc1cccc(CN(C)CCCCCCCOc2ccc(-c3oc4ccccc4c3C(=O)c3ccc(C)cc3)cc2)c1	6.06													6.47	inhibition [14]: Active; Ratio IC50 [15]: 1
CN(CCCCCCCCCOc1ccc(-c2cc3ccccc3o2)cc1)Cc1ccccc1	4.25	Not Active		5.26											
COc1cc(/C=C/C(=O)CC(=O)/C=C/c2ccc(O)c(OC)c2)ccc1O [CURCUMIN]				5.00											
CCN(CC)Cc1ccc(C(=O)c2c(-c3ccc(OCCCCCCCN(C)Cc4ccccc4)cc3)oc3ccccc23)cc1	5.03		Active					< 5.00	< 5.00	47.7	5.36	5.95	65.2	4.00	
CN(CCCCCCCOc1ccc(-c2oc3ccccc3c2C(=O)c2ccc(-c3ccccc3)cc2)cc1)Cc1ccccc1	4.05	Not Active						5.11	5.51		5.15	5.75			Activity [16]: 80%; Activity [17]: 86%
CN(CCCCCCCOc1cccc(-c2oc3ccccc3c2C(=O)c2ccccc2)c1)Cc1ccccc1	5.54		35%		48.4	Active	Active							6.62	inhibition [18]: Dose-dependent effect; Activity [9]: inactive; Activity [11]: inactive
Cc1cccc(C(=O)c2c(-c3cccc(OCCCCCCCN(C)Cc4ccccc4)c3)oc3ccccc23)c1	6.40		48%		46.2	Active	Active							3.99	inhibition [18]: Dose-dependent effect; Activity [9]: inactive; Activity [11]: inactive
